Laboratory results: ChEMBL document CHEMBL1649535, “In vitro interactions between antifungals and immunosuppressive drugs against zygomycetes” (2009)

Tests used:
Type in all cases: functional
[1] = Antimicrobial activity against Rhizopus microsporus after 24 hrs by broth microdilution checkerboard procedure
Summary of the method: (§1)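 CLSI broth microdilution for filamentous fungi, adapted to checkerboard; 1–3 isolates per species. Final ranges: amphotericin B and azoles 0.004–2 μg/ml; cyclosporine 0.125–8 μg/ml; tacrolimus and rapamycin 0.06–4 μg/ml, with extra runs at 0.001–0.06 μg/ml. Incubated 24 h at 35°C and read spectrophotometrically. MIC is the lowest concentration giving 50% inhibition (amphotericin B alone: 90%). Most tests run in duplicate.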

Lichtheimia corymbifera = assay: Antimicrobial activity against Mycocladus corymbiferus after 24 hrs by broth microdilution checkerboard procedure; summary of the method: as §1
Rhizomucor pusillus = assay: Antimicrobial activity against Rhizomucor pusillus after 24 hrs by broth microdilution checkerboard procedure; summary of the method: as §1
Mucor circinelloides = assay: Antimicrobial activity against Mucor circinelloides after 24 hrs by broth microdilution checkerboard procedure; summary of the method: as §1
Rhizopus arrhizus = assay: Antimicrobial activity against Rhizopus oryzae after 24 hrs by broth microdilution checkerboard procedure; summary of the method: as §1

Compound | MIC [1] [µg/mL] | MIC (Lichtheimia corymbifera) [µg/mL] | MIC (Rhizomucor pusillus) [µg/mL] | MIC (Mucor circinelloides) [µg/mL] | MIC (Rhizopus arrhizus) [µg/mL]
CCC(C)n1ncn(-c2ccc(N3CCN(c4ccc(OCC5COC(Cn6cncn6)(c6ccc(Cl)cc6Cl)O5)cc4)CC3)cc2)c1=O (centres undefined) [ITRACONAZOLE] | 0.62 | 0.62 | 0.62 | 0.62 | 0.62
CC[C@@H]([C@H](C)O)n1ncn(-c2ccc(N3CCN(c4ccc(OC[C@@H]5CO[C@@](Cn6cncn6)(c6ccc(F)cc6F)C5)cc4)CC3)cc2)c1=O [POSACONAZOLE] | 0.57 | 0.57 | 0.57 | 0.57 | 0.57
C=CC[C@@H]1/C=C(\C)C[C@H](C)C[C@H](OC)[C@H]2O[C@@](O)(C(=O)C(=O)N3CCCC[C@H]3C(=O)O[C@H](/C(C)=C/[C@@H]3CC[C@@H](O)[C@H](OC)C3)[C@H](C)[C@@H](O)CC1=O)[C@H](C)C[C@@H]2OC [TACROLIMUS ANHYDROUS] | > 4 | ≤ 0.5 | > 4 | ≤ 0.5 | ≤ 0.5

Molecules with a lower MIC [1], results first:

MIC [1] [µg/mL] | MIC (Lichtheimia corymbifera) [µg/mL] | MIC (Rhizomucor pusillus) [µg/mL] | MIC (Mucor circinelloides) [µg/mL] | MIC (Rhizopus arrhizus) [µg/mL] | Compound
0.125 | 0.125 | 0.125 | 0.125 | 0.125 | C[C@@H]1[C@H](O)[C@@H](C)/C=C/C=C/C=C/C=C/C=C/C=C/C=C/[C@H](O[C@@H]2O[C@H](C)[C@@H](O)[C@H](N)[C@@H]2O)C[C@@H]2O[C@](O)(C[C@@H](O)C[C@@H](O)[C@H](O)CC[C@@H](O)C[C@@H](O)CC(=O)O[C@H]1C)C[C@H](O)[C@H]2C(=O)O [AMPHOTERICIN B]
0.44 | 0.44 | 0.44 | 0.44 | 0.44 | C[C@@H](c1nc(-c2ccc(C#N)cc2)cs1)[C@](O)(Cn1cncn1)c1ccc(F)cc1F [RAVUCONAZOLE]
≤ 0.25 | > 4 | > 4 | ≤ 0.25 |  | CO[C@H]1C[C@@H]2CC[C@@H](C)[C@@](O)(O2)C(=O)C(=O)N2CCCC[C@H]2C(=O)O[C@H]([C@H](C)C[C@@H]2CC[C@@H](O)[C@H](OC)C2)CC(=O)[C@H](C)/C=C(\C)[C@@H](O)[C@@H](OC)C(=O)[C@H](C)C[C@H](C)/C=C/C=C/C=C/1C [SIROLIMUS]
